Wee1 stabilizer: Wee1 degradation inhibitors, primary screen, cell-based, HeLa, Wee1K328M-luciferase, luminescence; reporter increase, % at 5 µM; HeLa Luc-Wee1K328M stability; 100% = proteasome inhibitor MG132 effect; AID 1321, 2008; Wee1-like protein kinase (Homo sapiens), P30291; 220,000 tested, 1.2% active;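 active = activation above the mean of all tested compounds plus 3 SD, set per screening run, cut at about 8.8% in these data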;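 also: cells exposed to compound for 20 h before luminescence read; 0% = DMSO alone and 100% = MG132 at 30 µM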
Pf gamet viab: late stage P. falciparum gametocyte viability inhibitors, primary screen, ATP luminescence, HTS; P. falciparum stage V gametocytes, 24 h; inhibition, % at 10.9 µM; 150,000 tested, 0.065% active; AID 743093, 2013;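 active = inhibition above the mean plus 3 SD of compounds within the control limits, set per campaign, cut at about 38% in these data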;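 also: 0% = DMSO wells and 100% = medium only without gametocytes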
Calpain2 inh: inhibitors of pig calpain II, primary screen, biochemical, fluorogenic peptide substrate, 1536-well; inhibition, % at 16 µM; AID 1236, 2008; 220,000 tested, 0.37% active; purified calpain II, 30 min;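 active = inhibition above about 50%, limit read from the data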
RBBP9 inhibitor: human RBBP9 inhibitors, primary screen, biochemical, fluorescence polarization, FP-Rh probe, HTS; Serine hydrolase RBBP9 (Homo sapiens), O75884; recombinant RBBP9; inhibition, % at 7.94 µM; 220,000 tested, 0.2% active;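 active = inhibition above the campaign mean of all tested compounds plus 3 SD, cut at about 14% in these data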;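 also: plate controls were DMSO wells with RBBP9 for no effect and wells lacking RBBP9 protein for full effect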
Target sequence (O75884 whole entry, looked up): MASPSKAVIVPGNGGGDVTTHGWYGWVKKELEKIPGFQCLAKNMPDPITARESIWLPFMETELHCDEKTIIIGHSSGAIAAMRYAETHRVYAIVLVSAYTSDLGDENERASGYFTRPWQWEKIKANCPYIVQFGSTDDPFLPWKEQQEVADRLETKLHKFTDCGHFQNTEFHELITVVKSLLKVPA
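Measured by: FP readout at 525/598 nm; material: recombinant human RBBP9; also added: Serine-hydrolase probe FP-Rh, 375 nM pre-mixing; medium: Tris buffer pH 8.0, NaCl, Pluronic; replication: one well per compound; doses: one concentration, 7.94 µM nominal, 0.794% DMSO; timing: preincubation 30 min plus labeling 45 min at 25 °C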
TNF necrop inh: inhibitors of TNF-alpha triggered necroptosis, primary screen, cell-based, Jurkat FADD-/-, single concentration; Jurkat FADD-/- TNF necroptosis rescue, ATP luminescence, 24 h; 0 = TNF only, 100 = no-TNF cells; activation (protection from cell death), % at 10 µM; 220,000 tested, 0.068% active; AID 463075, 2010;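 active = activation, meaning protection from cell death, of at least 50% relative to plate controls; inactive = activation below 50%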;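 also: necroptosis triggered by 40 ng/mL TNF-alpha added together with compound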
L929 necroptosis: inhibitors of zVAD-triggered necroptosis, primary screen, L929 cells; 220,000 tested, 0.38% active; viability rescue, % at 10 µM; L929 zVAD necroptosis rescue, ATP luminescence, 24 h; with zVAD 60 µM;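 active = activation, scaled between plate controls, above about 75%, limit read from the data; inactive = activation under that limit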;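 also: 0% = zVAD with DMSO and 100% = DMSO alone without zVAD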
zVAD necrop conf: inhibitors of zVAD-triggered necroptosis in L929, confirmation, L929 cells, duplicate runs; shares compounds with L929 necroptosis; L929 zVAD-induced necroptosis rescue, ATP luminescence, 24 h; activation (protection from necroptosis), % at 10 µM; 760 tested, 16% active;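 active = mean protection from necroptosis of at least 50% over duplicate tests; inactive = mean protection below 50%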;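 also: 0% = cells with zVAD alone and 100% = vehicle cells without zVAD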
RBBP9 confirm: human RBBP9 inhibitors, retest, confirmation, biochemical, fluorescence polarization, FP-Rh probe, triplicate | 410 tested, 36% active | shares compounds with RBBP9 inhibitor | inhibition, % at 7.94 µM | recombinant RBBP9;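 active = inhibition above the hit cutoff derived for the primary screen, cut at about 15% in these data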;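 also: 0% = RBBP9 with DMSO and 100% = wells lacking RBBP9 protein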
Active calls of the source: *. Sampled rows, rich in hits. Any-hit rate of the full collection: about 2.1%.

What do the screens show for `c1cc(CCN2CCCC2)ccn1`?
Wee1 stabilizer: 0; Pf gamet viab: -2; Calpain2 inh: 0; RBBP9 inhibitor: -5; TNF necrop inh: 1; L929 necroptosis: 1

What do the screens show for `Brc1ccc2c(c1)C(OC1CN3CCC1CC3)c1ccccc1CS2` (stereo unspecified)?
Wee1 stabilizer: 3; Calpain2 inh: -23; RBBP9 inhibitor: 1; TNF necrop inh: -5; L929 necroptosis: -2

How did CC(C)N1CCN(c2ccc(O)cc2)CC1 do in these assays?
Wee1 stabilizer: 5; Pf gamet viab: 13; Calpain2 inh: 6; RBBP9 inhibitor: 15*; TNF necrop inh: -2; L929 necroptosis: 0; RBBP9 confirm: -1

How did CC(C)N(Cc1ccco1)/N=C/c1c(O)n(Cc2ccccc2)c(=O)[nH]c1=O do in these assays?
Wee1 stabilizer: 3; Pf gamet viab: -1; Calpain2 inh: 6; RBBP9 inhibitor: 19*; TNF necrop inh: 2; L929 necroptosis: 0; RBBP9 confirm: 7

What do the screens show for `CCCC[N+]1(C)[C@@H]2CC(OC(=O)[C@H](CO)c3ccccc3)C[C@H]1[C@@H]1O[C@@H]12` (stereo partly specified)?
Wee1 stabilizer: 3; Calpain2 inh: 12; RBBP9 inhibitor: -7

Results for COCCNCCOc1ccc(C(C)(C)c2ccccc2)cc1 ?
Wee1 stabilizer: 1; Pf gamet viab: 8; Calpain2 inh: 4; RBBP9 inhibitor: -7; TNF necrop inh: 1; L929 necroptosis: 0

Results for CCOP(=S)(OCC)Oc1cc(C)oc(=O)c1Cl ?
Wee1 stabilizer: 1; Pf gamet viab: -2; Calpain2 inh: 5; RBBP9 inhibitor: -11; TNF necrop inh: -2; L929 necroptosis: 0

What do the screens show for `O=[N+]([O-])c1ccc(N2CCNCC2)cc1Sc1ccccn1`?
Wee1 stabilizer: -5; Pf gamet viab: 8; Calpain2 inh: 6; RBBP9 inhibitor: -5; TNF necrop inh: 3; L929 necroptosis: 0

How did CCN1/C(=C\C=C\C2=[N+](CC)c3ccccc3C2(C)C)C(C)(C)c2ccccc21 do in these assays?
Wee1 stabilizer: -2; Calpain2 inh: 30; RBBP9 inhibitor: 100*; TNF necrop inh: -12; L929 necroptosis: 6; RBBP9 confirm: -50

Results for Cc1ccc(S(=O)(=O)N2CCCCC2)cc1NC(=O)CN1CC=C(c2ccccc2)CC1 ?
Wee1 stabilizer: 9.2*; Pf gamet viab: -4; Calpain2 inh: 26; RBBP9 inhibitor: -2; TNF necrop inh: 4; L929 necroptosis: 0

Results for CCC(C)n1c(O)c(C=NC(C)c2ccccc2)c(=O)[nH]c1=S (stereo unspecified) ?
Wee1 stabilizer: 4; Pf gamet viab: 10; Calpain2 inh: 34; RBBP9 inhibitor: 16*; TNF necrop inh: -1; L929 necroptosis: 0; RBBP9 confirm: 2

What do the screens show for `Cc1ccc2ccccc2c1NC(=O)CNC1CCCCC1`?
Wee1 stabilizer: 10*; Calpain2 inh: -13; RBBP9 inhibitor: 4; TNF necrop inh: 0; L929 necroptosis: 0

What do the screens show for `Cc1ccc(S(=O)(=O)N2CC3CC(C2)c2cccc(=O)n2C3)cc1` (stereo unspecified)?
Wee1 stabilizer: -2; Calpain2 inh: -2; RBBP9 inhibitor: -3; TNF necrop inh: -1; L929 necroptosis: 0

Results for CCOC(=O)C1CCCN(c2ccc([N+](=O)[O-])c3nonc23)C1 (stereo unspecified) ?
Wee1 stabilizer: 2; Calpain2 inh: 60*; RBBP9 inhibitor: 19*; TNF necrop inh: -1; L929 necroptosis: -1; RBBP9 confirm: 31*
